Screens: PubChem, several laboratories
HSV replic up = HSV replication enhancement. hit rate 0.005% among 220,000. HSV replication augmentation in cells, fold increase. maximum fold increase. AID 1956; in the data active = maximum fold increase above about 1.5; tested in PC3 cells
Cl transport mod = modulators of human KCC2 chloride dependent transport; KCC2 cells, thallium flux FluoZin-2 fluorescence; B-score of Tl+ flux slope (higher = more flux/activation; lower = inhibition) at 10 µM; hit rate 2.2% among 190,000;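 active = thallium flux slope and its plate-corrected score both differing from the plate sample mean at a set confidence after two filtering rounds, in either direction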;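 also: slope of fluorescence scaled to starting intensity during 10 to 20 s after thallium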
Target sequence (Q9H2X9 whole entry, looked up): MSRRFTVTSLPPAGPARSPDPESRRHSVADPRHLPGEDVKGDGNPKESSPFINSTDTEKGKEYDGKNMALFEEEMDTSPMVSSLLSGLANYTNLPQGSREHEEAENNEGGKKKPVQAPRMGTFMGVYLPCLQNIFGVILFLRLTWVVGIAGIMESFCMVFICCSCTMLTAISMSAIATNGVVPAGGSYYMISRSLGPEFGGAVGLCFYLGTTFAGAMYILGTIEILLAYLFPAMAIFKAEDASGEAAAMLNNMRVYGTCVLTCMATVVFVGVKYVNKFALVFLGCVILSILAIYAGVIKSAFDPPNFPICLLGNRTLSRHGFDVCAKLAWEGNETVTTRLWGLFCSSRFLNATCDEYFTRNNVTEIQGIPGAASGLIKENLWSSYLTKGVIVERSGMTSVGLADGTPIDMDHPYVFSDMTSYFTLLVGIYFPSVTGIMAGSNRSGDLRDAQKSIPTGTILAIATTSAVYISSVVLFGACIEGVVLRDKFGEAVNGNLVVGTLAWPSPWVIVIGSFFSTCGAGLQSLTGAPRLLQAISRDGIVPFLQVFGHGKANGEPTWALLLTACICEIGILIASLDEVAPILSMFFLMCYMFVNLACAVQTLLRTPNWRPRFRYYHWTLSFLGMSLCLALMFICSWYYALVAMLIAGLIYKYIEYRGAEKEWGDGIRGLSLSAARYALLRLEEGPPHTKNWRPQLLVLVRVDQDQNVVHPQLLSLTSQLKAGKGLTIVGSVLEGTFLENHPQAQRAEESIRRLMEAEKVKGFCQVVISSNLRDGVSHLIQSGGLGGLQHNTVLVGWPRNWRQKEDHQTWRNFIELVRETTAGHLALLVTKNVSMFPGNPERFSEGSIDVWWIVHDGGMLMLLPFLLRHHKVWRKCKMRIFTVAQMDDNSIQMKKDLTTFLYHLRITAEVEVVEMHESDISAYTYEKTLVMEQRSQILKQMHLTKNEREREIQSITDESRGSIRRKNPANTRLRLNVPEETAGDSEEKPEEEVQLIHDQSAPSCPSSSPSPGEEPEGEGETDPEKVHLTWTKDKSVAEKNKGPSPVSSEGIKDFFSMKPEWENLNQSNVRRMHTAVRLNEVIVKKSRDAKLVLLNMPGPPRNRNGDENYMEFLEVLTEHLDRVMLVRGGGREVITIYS
STAT3 blocker = inhibitors of IL-6 induced STAT3 signaling. U3A cells, IL-6 STAT3-luciferase reporter, luminescence; host cell line lacks STAT1. inhibition, % at 5.5 µM. hit rate 0.89% among 190,000. AID 862;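 active = inhibition above the mean inhibition across all screened compounds plus 3 SD, cut at about 44% in these data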;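 also: 0% = DMSO only wells and 100% = 100 µM nifuroxazide control wells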
STAT1 act-1 = STAT1 signaling activation. hit rate 2.6% among 200,000. activation (% of control), % at 5.5 µM. AID 932. NIH 3T3 STAT1-luciferase reporter, IFN-gamma, luminescence; 100% = IFN-gamma alone, no compound;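 active = activation above the screen-wide mean activation plus 3 SD, cut at about 130% in these data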;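 also: raw ratio to IFN-gamma control signal so 100% means no change and 0% no light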
STAT1 blocker = STAT1 signaling inhibition. NIH 3T3 STAT1-luciferase reporter, IFN-gamma, luminescence. inhibition, % at 5.5 µM. hit rate 0.35% among 200,000;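 active = inhibition above a set limit, the mean inhibition across all tested compounds plus 3 SD, cut at about 34% in these data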;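 also: 0% = IFN-gamma with DMSO and 100% = IFN-gamma with 300 µM nifuroxazide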
STAT3 act-1 = increases IL-6 driven STAT3 reporter signal | activation (% of control), % at 5.6 µM | hit rate 0.91% among 190,000 | AID 871 | U3A cells, IL-6 STAT3-luciferase reporter, luminescence; 100% = signal with IL-6 EC80 alone;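 active = activation above the screen-wide mean of compound activation plus 3 SD, cut at about 130% in these data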;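 also: 0% = background luminescence of wells with medium and substrate only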
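System – human U3A cells carrying STAT3-luciferase construct · Probe or stimulus – Interleukin-6, 33 ng/mL · Schedule – compound 1 h, then IL-6 6 h at 37 °C · Signal – luminescence from STAT3-driven luciferase reporter · Evaluation – percent of IL-6-only median luminescence · Benchmarks – IL-6-only high control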
STAT3 act-2 = confirmation of STAT3 signaling activators | U3A STAT3-luciferase reporter, IL-6 potentiation, luminescence; U3A cells lack STAT1; 100 means same as IL-6 alone | hit rate 64% among 1,200 | shares compounds with STAT3 act-1 | potentiation (% of control), % at 5.7 µM;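 active = percent activation of the STAT3 luciferase reporter above a set limit taken from the earlier primary screen, cut at about 130% in these data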;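 also: 0% = background signal of medium plus substrate and 100% = median of IL-6 with DMSO wells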
NFkB act 2 = NF-kappaB activation in STAT3 activator counter-screen; human cells, NF-kappaB reporter activation; activation (% of control), % at 5.7 µM; AID 1309; shares compounds with STAT3 act-1; hit rate 11% among 1,200; in the data active = activation above about 120%;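 also: reporter induced by TNF-alpha stimulation; 100% = median of stimulated DMSO wells and 0% = no signal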
STAT1 act-2 = STAT1 activation in STAT3 activator counter-screen; shares compounds with STAT3 act-1; hit rate 13% among 1,200; activation (% of control), % at 5.7 µM; NIH 3T3 STAT1-luciferase reporter, IFN-gamma, luminescence;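 active = activation above the solvent-only control well mean plus 3 SD, set per screening run, cut at about 120% in these data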;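 also: 100% = IFN-gamma with DMSO median signal so 100% means no change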
Active calls of the source: *; i = inactive; nt = not tested or not shown. Sampled rows, rich in hits. Any-hit rate of the full collection: about 5.5%.

SMILES | HSV replic up | Cl transport mod | STAT3 blocker | STAT1 act-1 | STAT1 blocker | STAT3 act-1 | STAT3 act-2 | NFkB act 2 | STAT1 act-2
Cc1cc(=O)oc2cc(OCC(=O)OCC(=O)N3CCC(C)CC3)ccc12 | i | 1.2 | 4 | 97 | 3 | 97 | nt | nt | nt
Cc1ccc(C)c(/C(O)=C2/C(=O)C(=O)N(CCN3CCOCC3)C2c2ccc(C)o2)c1 (stereo unspecified) | i | nt | -37 | 89 | 12 | 136* | 129 | 107 | 102
O=C(N/N=C/c1cn(-c2ccccc2)nc1-c1ccccc1)c1ccco1 | i | 0.0086 | 17 | 105 | -5 | 91 | nt | nt | nt
O=C(CN1CCC(NC(=O)c2ccco2)CC1)Nc1cccc2ccccc12 | i | 0.78 | -3 | 96 | 4 | 103 | nt | nt | nt
O=C(Nc1cc2c3c(c1)C1CCCC1CN3CC1CCCC21)c1ccccc1 (stereo unspecified) | i | 0.068 | 15 | 103 | -3 | 94 | nt | nt | nt
Cc1ccc(NP(=O)(c2ccc(N(C)C)cc2NC(=O)c2cccs2)N2CCOCC2)cc1 (stereo unspecified) | i | 0.64 | -53 | 99 | 1 | 139* | 135* | 101 | 101
c1ccc(-c2csc3ncnc(NCCCN4CCOCC4)c23)cc1 | i | -0.11 | 20 | 88 | 14 | 85 | nt | nt | nt
CCOC(=O)c1sc(NC(=O)c2cncc(Br)c2)nc1C | i | nt | -10 | 126 | -30 | 110 | nt | nt | nt
N#CC1=C(N)Oc2c(ccc3ccccc23)C1c1ccsc1 (stereo unspecified) | nt | -0.56 | -47 | 117 | -19 | 138* | 106 | 115 | 110
CC(=O)Nc1c(C(=O)O)oc2ccc(Cl)cc12 | nt | nt | -40 | 94 | 6 | 140* | 125 | 102 | 90
CC1(C)CC(O)C(C(O)c2cccc([N+](=O)[O-])c2)C(C)(C)N1 (stereo unspecified) | i | -0.025 | 1 | 102 | -2 | 102 | nt | nt | nt
Cc1ccc(C(=O)/C=C/c2ccccc2[N+](=O)[O-])cc1 | i | 0.44 | -36 | 120 | -24 | 138* | 162* | 121* | 125*
CC(NC(=O)/C=C/c1ccco1)c1nc2ccccc2n1Cc1cccc(Cl)c1 (stereo unspecified) | nt | 0.16 | -10 | 98 | 2 | 107 | nt | nt | nt
O=C(/C=C/c1ccccc1)C1=C(O)C(=O)N(CCO)C1c1cccc([N+](=O)[O-])c1 (stereo unspecified) | i | 0.33 | nt | nt | nt | nt | nt | nt | nt
Cc1ccc(Cc2nc(-c3ccncc3)no2)cc1 | i | 0.02 | 12 | 103 | -3 | 98 | nt | nt | nt
Cc1ccc(-c2cc3nn(-c4ccccc4)c(N)c3c(=O)o2)cc1 | i | -0.77 | 20 | 111 | -12 | 87 | nt | nt | nt
Nc1nc(-c2ccc(Cl)cc2)nn1C(=O)c1cccs1 | i | 0.039 | -48 | 95 | 7 | 146* | 145* | 103 | 91
CCOC(=O)c1cnn(-c2ncnc3sc4c(c23)CCC4)c1N | i | 0.8 | -48 | 94 | 6 | 148* | 149* | 103 | 99
Cn1c(Sc2nc3ccccc3n2C)nc2ccccc21 | i | 0.054 | -15 | 92 | 9 | 115 | nt | nt | nt
Cc1sc(NC(=S)NC(=O)C(C)(C)C)c(C(N)=O)c1C | i | nt | -18 | 126 | -29 | 119 | nt | nt | nt
CCn1c(=O)c(C(=O)Nc2ccccc2C)c(O)c2ccccc21 | i | 0.49 | -44 | 106 | -8 | 140* | 141* | 111 | 115
Clc1ccc(C2Nc3ccccc3-n3cccc32)cc1 (stereo unspecified) | i | 0.16 | -73 | 96 | 5 | 166* | 160* | 113 | 114
CC(C)(C)OC(=O)CNC(=O)c1nc[nH]c1C(=O)NCC(=O)OC(C)(C)C | i | 0.49 | nt | nt | nt | nt | nt | nt | nt
CSc1ccc(/C=N/NC(=O)CNc2ccc3ccccc3c2)cc1 | i | 0.45 | -48 | 100 | 0 | 146* | 140* | 107 | 98
C=CC(=O)NC(C)(C)CCN1CCOCC1 | i | -0.63 | 6 | 95 | 5 | 96 | nt | nt | nt
SMILES | HSV replic up | Cl transport mod | STAT3 blocker | STAT1 act-1 | STAT1 blocker | STAT3 act-1 | STAT3 act-2 | NFkB act 2 | STAT1 act-2
O=C1C=C(NCc2ccccc2)c2ccccc2C1=O | i | -1.6 | -48 | 90 | 9 | 146* | 132 | 98 | 92
CN(C)C(=O)COC(=O)/C=C/c1ccccc1[N+](=O)[O-] | i | -0.035 | -73 | 77 | 25 | 162* | 143* | 104 | 73
Cc1ccc(N)c2c1OCCC2=O | i | -0.85 | -48 | 85 | 16 | 137* | 137* | 108 | 90
COc1ccc(S(=O)(=O)N2CCN(Cc3ccccc3)CC2)cc1 | i | -2 | -40 | 104 | -5 | 138* | 105 | 104 | 101
Cc1ccc(NC(=O)c2cnc(N3CCN(c4ccccn4)CC3)c3ccccc23)c(Br)c1 | i | 0.016 | -52 | 91 | 8 | 143* | 126 | 113 | 109
Clc1ccccc1/C=C/c1nc(-c2cccnc2)no1 | i | 0.75 | nt | nt | nt | nt | nt | nt | nt
CCNc1nc(NC(C)(C)C)nc(SC(C(C)=O)C(C)=O)n1 | i | 0.31 | -44 | 104 | -3 | 141* | 119 | 117 | 110
Cc1ccc(/C=N/NC(=O)C(O)c2ccccc2)o1 (stereo unspecified) | i | 1.6 | nt | nt | nt | nt | nt | nt | nt
Cc1ccc(NS(=O)(=O)c2ccc(OCC(=O)NCc3cccnc3)cc2)cc1 | i | -0.49 | -4 | 92 | 11 | 101 | nt | nt | nt
CCC(Sc1nnnn1-c1ccccc1)C(=O)Nc1nc2ccccc2s1 (stereo unspecified) | i | -1.4 | -64 | 101 | -1 | 157* | 155* | 112 | 113
CCOC(=O)N1CCN(C(=O)c2ccc3c(=O)n(Cc4ccccc4OC)c(=S)[nH]c3c2)CC1 | i | 0.19 | 0 | 107 | -8 | 103 | nt | nt | nt
CCOC(=O)CC1C(=O)NCCN1C(=O)c1cc2c(=O)n3cccc(C)c3nc2s1 (stereo unspecified) | nt | -1.4 | -73 | 99 | 2 | 164* | 139* | 105 | 99
CCOC(=O)c1cnc2c(N=Nc3cccc(Cl)c3)c(N)nn2c1N | i | 0.53 | 7 | 102 | -2 | 95 | nt | nt | nt
CC1=C(C(=O)OC2CCCC2)C(c2coc3ccccc3c2=O)C2=C(CCCC2=O)N1 (stereo unspecified) | i | -0.22 | -37 | 99 | 3 | 137* | 125 | 95 | 92
O=c1cc(-c2ccccc2[N+](=O)[O-])oc2ccccc12 | i | -1.8 | -12 | 110 | -11 | 116 | nt | nt | nt
Cc1ccc(-c2cc(-c3cccs3)[nH]n2)c(O)c1 | i | -0.46 | -72 | 106 | -6 | 164* | 140* | 127* | 96
Cc1ccc2[nH]c(C)c(/C=N/Nc3nc4ccccc4s3)c2c1 | i | -0.64 | -40 | 106 | -7 | 139* | 134* | 104 | 101
CCS(=O)(=O)c1ccc2oc(SCC(=O)NC(C)C3CC4CCC3C4)nc2c1 (stereo unspecified) | i | 0.5 | 6 | 100 | 0 | 99 | nt | nt | nt
